# Measurements from ChEMBL document CHEMBL1142975 (J Med Chem, 2007).
# Activity calls are given as the source filed them. No cut-off for these calls is given here.
# Legend:
# Vaccinia virus [1] = experiment: Antiviral activity against vaccinia virus IHD-J in BSC40 cells by CPE assay; format: functional, organism-based; settings: Orthopoxvirus vaccinia, BSC-40
# [2] = Cytotoxicity against vaccinia virus IHD-J infected BSC40 cells; format: cell-based, Macaca mulatta; settings: rhesus monkey, BSC-40 cells infected with vaccinia virus IHD-J
# [3] = Metabolic stability in monkey Liver S9 fraction; format: ADME, subcellular, Macaca mulatta; settings: rhesus monkey
# Summary of the method: (§1)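 Compound was incubated with liver S-9 extracts from each species, with NADPH added. Loss of parent compound was followed by LC/MS and reported as half-life in minutes.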
# Monkeypox virus = experiment: Antiviral activity against monkeypox virus by CPE assay; format: functional, organism-based
# Camelpox virus = experiment: Antiviral activity against camelpox virus by CPE assay; format: functional, organism-based
# Variola virus [4] = experiment: Antiviral activity against variola virus BUT virus by CPE assay; format: functional, organism-based
# Variola virus [5] = experiment: Antiviral activity against variola virus BSH virus by CPE assay; format: functional, organism-based
# [6] = Metabolic stability in rat Liver S9 fraction; format: ADME, subcellular; summary of the method: as §1
# [7] = Metabolic stability in mouse Liver S9 fraction; format: ADME, subcellular; summary of the method: as §1
# [8] = Metabolic stability in dog Liver S9 fraction; format: ADME, subcellular, Canis lupus familiaris; summary of the method: as §1
# [9] = Metabolic stability in human Liver S9 fraction; format: ADME, subcellular; summary of the method: as §1
# Vaccinia virus [10] = experiment: Antiviral activity assessed as inhibition of extracellular virus formation in vaccinia virus IHD-J infected BSC40 cells at 5 uM after 24 hrs; format: functional, organism-based; settings: Orthopoxvirus vaccinia, BSC-40
# [11] = Tmax in rat at 2 mg/kg, po; format: ADME, organism-based; parameters: dose 2 mg/kg, route oral; settings: in vivo
# Summary of the method: (§2)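 Rats were dosed orally in 0.75% Methocell/1% Tween vehicle, and a separate intravenous arm was run to derive bioavailability. Plasma concentration–time data gave Tmax, Cmax, AUC, t1/2, clearance, Vss and %F.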
# [12] = Cmax in rat at 2 mg/kg, po; format: ADME, organism-based; parameters: dose 2 mg/kg, route oral; settings: in vivo; summary of the method: as §2
# [13] = AUC in rat at 2 mg/kg, po; format: ADME, organism-based; parameters: dose 2 mg/kg, route oral; settings: plasma; summary of the method: as §2
# [14] = Half life in rat at 2 mg/kg, po; format: ADME, organism-based; parameters: dose 2 mg/kg, route oral; settings: in vivo; summary of the method: as §2
# [15] = Clearance in rat at 2 mg/kg, po; format: ADME, organism-based; parameters: dose 2 mg/kg, route oral; settings: in vivo; summary of the method: as §2
# Rattus norvegicus = experiment: Volume of distribution at steady state in rat at 2 mg/kg, po; format: ADME, organism-based; parameters: dose 2 mg/kg, route oral; settings: in vivo; summary of the method: as §2
# [16] = Oral bioavailability in rat at 2 mg/kg, po; format: ADME, organism-based; settings: in vivo; summary of the method: as §2
# Mus musculus = experiment: Toxicity in mouse at 2000 mg/kg after 28 days; format: organism-based; parameters: dose 2000 mg/kg; settings: in vivo, 672 h
# Summary of the method: (§3)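 Animals received 28-day repeat dosing, and the no observable adverse effect level (NOAEL) was determined.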
# Cynomolgus monkey = experiment: Toxicity in cynomolgus monkey at 600 mg/kg after 28 days; format: organism-based, Macaca fascicularis; parameters: dose 600 mg/kg; settings: in vivo, 672 h; summary of the method: as §3
# Human alphaherpesvirus 1 = experiment: Antiviral activity against HSV1 KOS by plaque reduction assay; format: functional, organism-based; settings: Human alphaherpesvirus 1, KOS
# Human betaherpesvirus 5 = experiment: Antiviral activity against human cytomegalovirus AD169 by plaque reduction assay; format: functional, organism-based; settings: Human betaherpesvirus 5, AD169
# [17] = system: Respiratory syncytial virus; experiment: Antiviral activity against RSV A by plaque reduction assay; format: functional, organism-based; settings: human respiratory syncytial virus
# [18] = system: Bovine viral diarrhea virus 1; experiment: Antiviral activity against BVDV NADL by plaque reduction assay; format: functional, organism-based; settings: Bovine viral diarrhea virus isolates and strains
# Rotavirus = experiment: Antiviral activity against rotavirus by plaque reduction assay; format: functional, organism-based
# Cowpox virus = experiment: Antiviral activity against cowpox virus by CPE assay; format: functional, organism-based
Structure (SMILES),EC50 (Vaccinia virus [1]) [nM],CC50 [2] [nM],EC50 (Monkeypox virus) [nM],EC50 (Camelpox virus) [nM],EC50 (Variola virus [4]) [nM],EC50 (Variola virus [5]) [nM],also measured
Nc1ccc(C(=O)NN2C(=O)[C@@H]3C4C=CC(C5CC54)[C@@H]3C2=O)cc1 (stereo partly specified),7700,> 92000,,,,,
O=C(NN1C(=O)[C@@H]2C3C=CC(C4CC43)[C@@H]2C1=O)c1ccc(C(F)(F)F)cc1 (stereo partly specified),40,> 100000,10,10,20,50,half-life [3]: > 3.33 h; half-life [6]: > 3.33 h; half-life [7]: > 3.33 h; half-life [8]: > 3.33 h; half-life [9]: > 3.33 h; Activity (Vaccinia virus [10]): Active; Tmax [11]: 2.2 h; Cmax [12]: 920 ng/mL; AUC [13]: 6100 ng·h/mL; half-life [14]: 4.2 h; CL/F [15]: 8.67 mL/min/kg; Vss (Rattus norvegicus): 0.6 L/kg; bioavailability [16]: 31%; Activity (Mus musculus): Non-toxic; Activity (Cynomolgus monkey): Non-toxic; EC50 (Human alphaherpesvirus 1): > 40000 nM; EC50 (Human betaherpesvirus 5): > 40000 nM; EC50 [17]: > 40000 nM; EC50 [18]: > 40000 nM; EC50 (Rotavirus): > 40000 nM
O=C(NN1C(=O)[C@@H]2C3C=CC(C4CC43)[C@@H]2C1=O)c1cccc(Cl)c1 (stereo partly specified),40,> 100000,,,,,EC50 (Cowpox virus): 600 nM
Cc1cc(C(=O)NN2C(=O)[C@@H]3C4C=CC(C5CC54)[C@@H]3C2=O)[nH]n1 (stereo partly specified),7100,> 100000,,,,,
O=C(NN1C(=O)[C@@H]2C3C=CC(C4CC43)[C@@H]2C1=O)c1ccc(Br)cc1 (stereo partly specified),20,> 100000,10,10,20,50,half-life [3]: > 3.33 h; half-life [6]: > 3.33 h; half-life [7]: > 3.33 h; half-life [8]: > 3.33 h; half-life [9]: 0.95 h
O=C(NN1C(=O)[C@@H]2C3C=CC(C4CC43)[C@@H]2C1=O)c1ccc([N+](=O)[O-])cc1 (stereo partly specified),20,> 86000,,,,,
Cn1cccc1C(=O)NN1C(=O)[C@@H]2C3C=CC(C4CC43)[C@@H]2C1=O (stereo partly specified),15800,> 100000,,,,,
O=C(NN1C(=O)[C@@H]2C3C=CC(C4CC43)[C@@H]2C1=O)c1ccc(Cl)cc1 (stereo partly specified),20,> 100000,,,,,EC50 (Cowpox virus): 770 nM
O=C(NN1C(=O)[C@@H]2C3C=CC(C4CC43)[C@@H]2C1=O)c1ccccc1Br (stereo partly specified),2300,> 100000,3600,3800,1400,3300,
O=C(NN1C(=O)[C@@H]2C3C=CC(C4CC43)[C@@H]2C1=O)c1cccc(Br)c1 (stereo partly specified),50,> 100000,,,,,
COc1ccc(C(=O)NN2C(=O)[C@@H]3C4C=CC(C5CC54)[C@@H]3C2=O)cc1 (stereo partly specified),2200,> 100000,,,,,
O=C(NN1C(=O)[C@@H]2C3CCC(C4CC43)[C@@H]2C1=O)c1ccc(C(F)(F)F)cc1 (stereo partly specified),20,> 100000,80,30,10,200,
O=C(NN1C(=O)[C@@H]2C3C=CC(C4CC43)[C@@H]2C1=O)c1cccnc1 (stereo partly specified),740,> 100000,,,,,
CN(C)c1ccc(C(=O)NN2C(=O)[C@@H]3C4C=CC(C5CC54)[C@@H]3C2=O)cc1 (stereo partly specified),2000,> 100000,,,,,
O=C(NN1C(=O)[C@@H]2C3C=CC(C4CC43)[C@@H]2C1=O)c1ccncc1 (stereo partly specified),500,> 100000,150,110,220,400,
O=C(NN1C(=O)[C@@H]2C3C=CC(C4CC43)[C@@H]2C1=O)c1ccccn1 (stereo partly specified),> 20000,> 100000,> 16000,4200,10000,> 20000,
O=C(NN1C(=O)[C@@H]2C3C=CC(C4CC43)[C@@H]2C1=O)c1ccccc1Cl (stereo partly specified),3000,> 100000,,,,,EC50 (Cowpox virus): > 20000 nM
